Results published in ChEMBL document CHEMBL4011627, “Hepatitis C Virus NS3/4A Protease Inhibitors Incorporating Flexible P2 Quinoxalines Target Drug Resistant Viral Variants” (J Med Chem, 2017).

Legend:
Hepatitis C virus [1] = experiment: Antiviral activity against HCV genotype 1b Con1 harboring HCV genotype 1a H77 NS3 D168A mutant infected in human HuH7 cells assessed as inhibition of viral replication after 96 hrs by luciferase reporter gene assay; assay type: functional, cell-based, Hepacivirus hominis; settings: genotype 1b Con1, Huh-7, 96 h
Hepatitis C virus [2] = experiment: Antiviral activity against HCV genotype 1b Con1 harboring HCV genotype 1a H77 NS3 infected in human HuH7 cells assessed as inhibition of viral replication after 96 hrs by luciferase reporter gene assay; assay type: functional, cell-based, Hepacivirus hominis; settings: genotype 1b Con1, Huh-7, 96 h
[3] = Inhibition of HCV genotype 1a NS3/4A protease using Ac-DE-Dap(QXL 520)-EE-Abu-psi-[COO]AS-C(5-FAMsp)-NH2 as substrate preincubated for 1 hr followed by substrate addition; design: species or system Hepatitis C virus subtype 1a
Method in brief: (§1)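 Protease domain at 2 nM preincubated 1 h at room temperature with inhibitor titrations (at least 12 concentrations) in 50 mM Tris, 5% glycerol, 10 mM DTT, 0.6 mM LDAO, 4% DMSO. Reaction started with fluorogenic substrate (200 nM final) and followed kinetically (ex 485/em 530 nm). Three independent data sets, fit globally to the Morrison equation for Ki.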

[4] = target: Hepatitis C virus serine protease, NS3/NS4A (Hepatitis C virus, UniProt A3EZI9+D2K2A8, D168A); experiment: Inhibition of HCV genotype 1a NS3/4A protease D168A mutant using Ac-DE-Dap(QXL 520)-EE-Abu-psi-[COO]AS-C(5-FAMsp)-NH2 as substrate preincubated for 1 hr followed by substrate addition; design: species or system Hepatitis C virus subtype 1a
Method in brief: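 NS3/4A protease domain at 2 nM pre-incubated 1 h at room temperature with increasing inhibitor (at least 12 concentrations) in 50 mM Tris, 5% glycerol, 10 mM DTT, 0.6 mM LDAO, 4% DMSO. Reaction started with FRET substrate (final 200 nM), monitored kinetically (ex 485/em 530 nm). Three independent data sets; global Morrison fit for Ki.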

Hepatitis C virus [5] = experiment: Antiviral activity against HCV genotype 1b Con1 harboring HCV genotype 1a H77 NS3 D168V mutant infected in human HuH7 cells assessed as inhibition of viral replication after 96 hrs by luciferase reporter gene assay; assay type: functional, cell-based, Hepacivirus hominis; settings: genotype 1b Con1, Huh-7, 96 h
Hepatitis C virus [6] = experiment: Antiviral activity against HCV genotype 1b Con1 harboring HCV genotype 1a H77 NS3 A156T mutant infected in human HuH7 cells assessed as inhibition of viral replication after 96 hrs by luciferase reporter gene assay; assay type: functional, cell-based, Hepacivirus hominis; settings: genotype 1b Con1, Huh-7, 96 h
Hepatitis C virus [7] = experiment: Antiviral activity against HCV genotype 1b Con1 harboring HCV genotype 1a H77 NS3 R155K mutant infected in human HuH7 cells assessed as inhibition of viral replication after 96 hrs by luciferase reporter gene assay; assay type: functional, cell-based, Hepacivirus hominis; settings: genotype 1b Con1, Huh-7, 96 h
[8] = Inhibition of HCV genotype 3a NS3/4A protease using Ac-DE-Dap(QXL520)-EE-Abu-psi-[COO]AS-C(5-FAMsp)-NH2 as substrate preincubated for 1 hr followed by substrate addition; design: species or system Hepatitis C virus subtype 3a; method in brief: as §1

SMILES	EC50 (Hepatitis C virus [1]) [nM]	EC50 (Hepatitis C virus [2]) [nM]	Ki [3] [nM]	Ki [4] [nM]	EC50 (Hepatitis C virus [5]) [nM]	EC50 (Hepatitis C virus [6]) [nM]	EC50 (Hepatitis C virus [7]) [nM]	Ki [8] [nM]
COc1ccc2nc(C(C)C)c(O[C@@H]3C[C@H]4C(=O)N[C@]5(C(=O)NS(=O)(=O)C6CC6)C[C@H]5/C=C\CCCCC[C@H](NC(=O)OC5CCCC5)C(=O)N4C3)nc2c1	7.96	0.48	1.44	161	30.1	32.1	7.63	–
COc1ccc2nc(Cl)c(O[C@@H]3C[C@H]4C(=O)N[C@]5(C(=O)NS(=O)(=O)C6(C)CC6)C[C@H]5/C=C\CCCCC[C@H](NC(=O)OC(C)(C)C)C(=O)N4C3)nc2c1	1.07	0.18	1.11	77.7	0.49	8.86	0.4	53.6
CCc1nc2ccccc2nc1O[C@@H]1C[C@H]2C(=O)N[C@]3(C(=O)NS(=O)(=O)C4CC4)C[C@H]3/C=C\CCCCC[C@H](NC(=O)OC(C)(C)C)C(=O)N2C1	8.55	0.46	7.18	190	14	10.6	1.81	–
COc1ccc2nc(C(F)(F)F)c(O[C@@H]3C[C@H]4C(=O)N[C@]5(C(=O)NS(=O)(=O)C6CC6)C[C@H]5/C=C\CCCCC[C@H](NC(=O)OC(C)(C)C)C(=O)N4C3)nc2c1	16.8	1.98	13.3	157	17.1	36.2	3.45	344
COc1ccc2nc(C(C)C)c(O[C@@H]3C[C@H]4C(=O)N[C@]5(C(=O)NS(=O)(=O)C6CC6)C[C@H]5/C=C\CCCCC[C@H](NC(=O)OC(C)(C)C)C(=O)N4C3)nc2c1	15.3	1.43	4.27	239	23.7	25.7	5.02	–
CCc1nc2ccc(OC)cc2nc1O[C@@H]1C[C@H]2C(=O)N[C@]3(C(=O)NS(=O)(=O)C4(C)CC4)C[C@H]3/C=C\CCCCC[C@H](NC(=O)OC(C)(C)C)C(=O)N2C1	4.97	0.43	1.82	55.2	6.42	4.52	1.8	171
COc1ccc2nc(C)c(O[C@@H]3C[C@H]4C(=O)N[C@]5(C(=O)NS(=O)(=O)C6CC6)C[C@H]5/C=C\CCCCC[C@H](NC(=O)OC5CCCC5)C(=O)N4C3)nc2c1	2.63	0.11	0.93	31.9	4.32	2.88	0.89	147
COc1ccc2nc(C)c(O[C@@H]3C[C@H]4C(=O)N[C@]5(C(=O)NS(=O)(=O)C6(C)CC6)C[C@H]5/C=C\CCCCC[C@H](NC(=O)OC5CCCC5)C(=O)N4C3)nc2c1	2.16	0.13	1.13	36.3	–	3.99	1.09	121
CCc1nc2ccc(OC)cc2nc1O[C@@H]1C[C@H]2C(=O)N[C@]3(C(=O)NS(=O)(=O)C4(C)CC4)C[C@H]3/C=C\CCCCC[C@H](NC(=O)OC3CCCC3)C(=O)N2C1	3.45	0.16	1.37	55.2	7.08	10.6	2.07	186
CCc1nc2ccccc2nc1O[C@@H]1C[C@H]2C(=O)N[C@]3(C(=O)NS(=O)(=O)C4CC4)C[C@H]3/C=C\CCCCC[C@H](NC(=O)OC3CCCC3)C(=O)N2C1	7.5	0.24	1.99	107	19.3	24.6	4.28	–
COc1ccc2nc(C(F)(F)F)c(O[C@@H]3C[C@H]4C(=O)N[C@]5(C(=O)NS(=O)(=O)C6CC6)C[C@H]5/C=C\CCCCC[C@H](NC(=O)OC5CCCC5)C(=O)N4C3)nc2c1	15.1	4.86	7.55	115	24	117	7.97	757
COc1ccc2nc(C(C)C)c(O[C@@H]3C[C@H]4C(=O)N[C@]5(C(=O)NS(=O)(=O)C6(C)CC6)C[C@H]5/C=C\CCCCC[C@H](NC(=O)OC5CCCC5)C(=O)N4C3)nc2c1	7.91	0.59	1.34	156	18.2	27.6	6.83	–
COc1ccc2nc(C(F)(F)F)c(O[C@@H]3C[C@H]4C(=O)N[C@]5(C(=O)NS(=O)(=O)C6(C)CC6)C[C@H]5/C=C\CCCCC[C@H](NC(=O)OC5CCCC5)C(=O)N4C3)nc2c1	8.46	4.04	8.14	110	11.4	75.9	6.9	433
CCc1nc2ccc(OC)cc2nc1O[C@@H]1C[C@H]2C(=O)N[C@]3(C(=O)NS(=O)(=O)C4CC4)C[C@H]3/C=C\CCCCC[C@H](NC(=O)OC(C)(C)C)C(=O)N2C1	6.31	0.33	3.29	82.4	9.1	9.65	1.75	204
COc1ccc2nc(C(C)C)c(O[C@@H]3C[C@H]4C(=O)N[C@]5(C(=O)NS(=O)(=O)C6(C)CC6)C[C@H]5/C=C\CCCCC[C@H](NC(=O)OC(C)(C)C)C(=O)N4C3)nc2c1	11.9	1.86	0.58	211	18.1	21.2	4.14	–
COc1ccc2nc(Cl)c(O[C@@H]3C[C@H]4C(=O)N[C@]5(C(=O)NS(=O)(=O)C6(C)CC6)C[C@H]5/C=C\CCCCC[C@H](NC(=O)OC5CCCC5)C(=O)N4C3)nc2c1	0.97	0.15	0.44	25.7	1.09	4.32	0.56	61
CCc1nc2ccc(OC)cc2nc1O[C@@H]1C[C@H]2C(=O)N[C@]3(C(=O)NS(=O)(=O)C4CC4)C[C@H]3/C=C\CCCCC[C@H](NC(=O)OC3CCCC3)C(=O)N2C1	3.6	0.14	1.24	52.3	11.9	11.8	2.08	211
COc1ccc2nc(C)c(O[C@@H]3C[C@H]4C(=O)N[C@]5(C(=O)NS(=O)(=O)C6(C)CC6)C[C@H]5/C=C\CCCCC[C@H](NC(=O)OC(C)(C)C)C(=O)N4C3)nc2c1	2.37	0.3	3.6	52	1.6	1.57	0.8	119
COc1ccc2nc(C)c(O[C@@H]3C[C@H]4C(=O)N[C@]5(C(=O)NS(=O)(=O)C6CC6)C[C@H]5/C=C\CCCCC[C@H](NC(=O)OC(C)(C)C)C(=O)N4C3)nc2c1	4.24	0.39	3.4	50.9	3.17	5.95	1.17	152
COc1ccc2nc(C(F)(F)F)c(O[C@@H]3C[C@H]4C(=O)N[C@]5(C(=O)NS(=O)(=O)C6(C)CC6)C[C@H]5/C=C\CCCCC[C@H](NC(=O)OC(C)(C)C)C(=O)N4C3)nc2c1	8.64	1.52	5.77	118	8.31	20.5	2.3	231
COc1ccc2nc(Cl)c(O[C@@H]3C[C@H]4C(=O)N[C@]5(C(=O)NS(=O)(=O)C6CC6)C[C@H]5/C=C\CCCCC[C@H](NC(=O)OC5CCCC5)C(=O)N4C3)nc2c1	1.32	0.15	0.49	30.6	1.55	3.55	0.59	85.6
COc1ccc2nc(Cl)c(O[C@@H]3C[C@H]4C(=O)N[C@]5(C(=O)NS(=O)(=O)C6CC6)C[C@H]5/C=C\CCCCC[C@H](NC(=O)OC(C)(C)C)C(=O)N4C3)nc2c1	1.42	0.16	1.07	39.8	0.73	16.2	0.44	67.5
